In data set [1] the test system is Trypanosoma cruzi. Briefly: Antitrypanosomal activity against trypomastigote form of Trypanosoma cruzi Y assessed as parasite growth inhibition after 24 hrs by Neubauer cell counting method. The data set is classed as functional, organism-based.
Data set [2] is described as follows: Selectivity index, ratio of LC50 for mouse HMC to IC50 for trypomastigote form of Trypanosoma cruzi Y. The gist of the method:
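Ratio of 24 h LC50 to 24 h IC50. The LC50 came from PrestoBlue on primary mouse embryo heart muscle cells. The IC50 came from Y strain bloodstream trypomastigotes taken at peak parasitaemia from infected albino mice, isolated by differential centrifugation, and held at 10^7 cells/mL in DME with 10% mouse blood. DMSO was at most 0.5%.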

The nature of data set [3]: Cytotoxicity against mouse HMC after 24 hrs by PrestoBlue staining-based assay. To be noted: mouse HMC cells, read-out: LC50. A digest of the protocol:
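Primary heart muscle cells from 18-day-old mouse embryo hearts, dissociated with trypsin and collagenase in PBS pH 7.2. Seeded at 6x10^4 cells/well in RPMI-1640 (pH 7.2), 10% FBS, 2 mM glutamine, 24 h, 37°C. Treated 24 h at 37°C in phenol-red-free supplemented medium. PrestoBlue 5 h, read at 570 and 600 nm. LC50 = concentration damaging 50% of cells versus untreated.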

Data set [4] has as its system Trypanosoma cruzi. Kind of data set: Potency index, ratio of benznidazole IC50 to compound IC50 for trypomastigote form of Trypanosoma cruzi Y. It counts as functional.

Bounds are passed on as bounds.

For orientation: IC50 means the concentration needed to halve the response being measured. Take `CC1(C)Oc2c(c3nc4ccccc4nc3c3ccccc23)C1n1cc(-c2ccccc2)nn1` (stereo not given): the IC50 with Trypanosoma cruzi [1] is > 1500 µM.

`CCC(C)(O)c1cn(C2C3=C(OC2(C)C)C(=O)c2ccccc2C3=O)nn1` (stereo not given): the IC50 with Trypanosoma cruzi [1] is > 4000 µM.

For the molecule `CC1(C)Oc2c(c3nccnc3c3ccccc23)C1n1cc(-c2ccccc2)nn1` (stereo not given), the IC50 with Trypanosoma cruzi [1] was > 4000 µM.

`O=C1C=C(NCc2cn(CN3C(=O)c4ccccc4C3=O)nn2)C(=O)c2ccccc21`: the IC50 in the data set on Trypanosoma cruzi [1] was > 4000 µM.

On to `O=C1C(Br)=C(NCc2cn(CN3C(=O)c4ccccc4C3=O)nn2)C(=O)c2ccccc21`, for which the IC50 in the data set on Trypanosoma cruzi [1] was > 4000 µM.

As for `O=C1C(Br)=C(NCc2cn(CCN3C(=O)c4ccccc4C3=O)nn2)C(=O)c2ccccc21`, the IC50 in the data set with Trypanosoma cruzi [1] is > 4000 µM.

For the molecule `O=C1C=C(NCc2cn(-c3cccc([N+](=O)[O-])c3)nn2)C(=O)c2ccccc21`, the IC50 in the data set on Trypanosoma cruzi [1] was > 4000 µM.

Regarding `O=C1C=C(NCc2cn(CCN3C(=O)c4ccccc4C3=O)nn2)C(=O)c2ccccc21`, the IC50 with Trypanosoma cruzi [1] was > 4000 µM.

As for `O=C1C(Cl)=C(NCc2cn(CCCN3C(=O)c4ccccc4C3=O)nn2)C(=O)c2ccccc21`, the IC50 with Trypanosoma cruzi [1] was > 4000 µM.

For the molecule `O=C1C(Br)=C(NCc2cn(-c3cccc([N+](=O)[O-])c3)nn2)C(=O)c2ccccc21`, in the data set with Trypanosoma cruzi [1], the IC50 is > 4000 µM.

With `CCC(C)(O)c1cn(C2CC(C)(C)OC3=C2C(=O)c2ccccc2C3=O)nn1` (stereo not given), the IC50 with Trypanosoma cruzi [1] was > 500 µM.

Regarding `O=C1C=C(NCc2cn(CCCN3C(=O)c4ccccc4C3=O)nn2)C(=O)c2ccccc21`, the IC50 in the data set on Trypanosoma cruzi [1] was > 4000 µM.

In the case of `CC1(C)OC2=C(C(=O)C(=O)c3ccccc32)C1n1cc(CNC2=CC(=O)c3ccccc3C2=O)nn1` (stereo not given), the Ratio LC50/IC50 in data set [2] was < 1.5. In addition, the IC50 in the data set with Trypanosoma cruzi [1] stood at 80.8 µM. For the same molecule, the CC50 at 24 h in data set [3] was < 125 µM.

For `CCCCCCc1cn(C2C3=C(OC2(C)C)C(=O)c2ccccc2C3=O)nn1` (stereo not given), in the data set with Trypanosoma cruzi [1], the IC50 is > 2000 µM.

In the case of `CC1(C)CC(n2cc(C3CCCCC3)nn2)C2=C(O1)C(=O)c1ccccc1C2=O` (stereo not given), the concentration for half-maximal inhibition (IC50) with Trypanosoma cruzi [1] was > 2000 µM.

In the case of `CC1(C)OC2=C(C(=O)c3ccccc3C2=O)C1n1cc(-c2ccccc2)nn1` (stereo not given), the IC50 with Trypanosoma cruzi [1] is > 4000 µM.

Regarding `CC1(C)OC2=C(C(=O)/C(=N\O)c3ccccc32)C1n1cc(-c2ccccc2)nn1` (stereo not given), the half-inhibitory concentration (IC50) in the data set on Trypanosoma cruzi [1] is > 3200 µM.

In the case of `O=C1C(Cl)=C(NCc2cn(CN3C(=O)c4ccccc4C3=O)nn2)C(=O)c2ccccc21`, in the data set on Trypanosoma cruzi [1], the IC50 was > 4000 µM.

For `CC1(C)OC2=C(C(=O)C(=O)c3ccccc32)C1n1cc(CNC2=C(Cl)C(=O)c3ccccc3C2=O)nn1` (stereo not given), the Ratio LC50/IC50 in data set [2] was 34.3. Further, the IC50 with Trypanosoma cruzi [1] was found to be 8.2 µM. In addition, the CC50 at 24 h in data set [3] was 282 µM. For the same molecule, in the data set with Trypanosoma cruzi [4], the “Ratio IC50” value was 12.

`CC1(C)OC2=C(C(=O)C(=O)c3ccccc32)C1n1cc(-c2ccccc2)nn1` (stereo not given): the 50% inhibitory concentration (IC50) in the data set with Trypanosoma cruzi [1] came out at 17.3 µM.

For the molecule `O=C1C(Cl)=C(NCc2cn(CCN3C(=O)c4ccccc4C3=O)nn2)C(=O)c2ccccc21`, in the data set on Trypanosoma cruzi [1], the IC50 is > 4000 µM.

`CC1(C)OC2=C(C(=O)C(=O)c3ccccc32)C1n1cc(CNC2=C(Br)C(=O)c3ccccc3C2=O)nn1` (stereo not given): in data set [2], the Ratio LC50/IC50 stood at 9.3. Also, the IC50 in the data set with Trypanosoma cruzi [1] is 6.8 µM. Also, the CC50 at 24 h in data set [3] was 63.1 µM. Further, in the data set with Trypanosoma cruzi [4], the “Ratio IC50” value turned out to be 15.

Regarding `O=C1C=C(NCc2cn(CCCCN3C(=O)c4ccccc4C3=O)nn2)C(=O)c2ccccc21`, in the data set with Trypanosoma cruzi [1], the IC50 is > 4000 µM.

As for `CC1(C)OC2=C(C(=O)c3ccccc3C2=O)C1n1cc(C2CCCCC2)nn1` (stereo not given), the IC50 in the data set on Trypanosoma cruzi [1] was > 1500 µM.

With `CCCCCc1cn(C2CC(C)(C)OC3=C2C(=O)c2ccccc2C3=O)nn1` (stereo not given), in the data set on Trypanosoma cruzi [1], the half-inhibitory concentration (IC50) was > 4000 µM.

As for `CC1(C)CC(N=[N+]=[N-])C2=C(O1)C(=O)c1ccccc1C2=O` (stereo not given), the IC50 in the data set on Trypanosoma cruzi [1] stood at 318 µM.

`O=C1C(Br)=C(NCc2cn(CCCN3C(=O)c4ccccc4C3=O)nn2)C(=O)c2ccccc21`: the IC50 with Trypanosoma cruzi [1] is > 4000 µM.

The values are drawn from ChEMBL document CHEMBL2439952, “Synthesis and anti-Trypanosoma cruzi activity of naphthoquinone-containing triazoles: electrochemical studies on the effects of the quinoidal moiety” (Bioorg Med Chem, 2013).
